Shown are actives, neighbours in structure and some others; about 2.1% of the full set was active somewhere.
RanGTP-Imp inh – inhibitors of RanGTP-importin-beta interaction, primary screen, biochemical, FRET, CFP-Ran, YFP-importin-beta, homogeneous | AID 2216 | inhibition, % (no concentration beside the values) | hit rate 1.1% among 300,000 | cell-free CFP-Ran/YFP-importin-beta FRET ratio;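 active = more than half of the replicate wells show a fall in the fluorescence ratio signal beyond about 16%, limit read from the data, passing the limit was not always enough; inconclusive = exactly half of the replicate wells pass the set limit; inactive = fewer than half of replicates pass the limit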;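 note: 0% = DMSO wells and 100% = Ran loaded with GDP instead of GTP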
Runt-SMMHC FRET – Runt domain-CBFb-SMMHC interaction inhibition | inhibition, % at 20 µM | AID 1434 | hit rate 0.74% among 220,000 | Q01196+Q13951 | Cerulean-Runt/Venus-CBFb-SMMHC FRET ratio 530/480, 1 h;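 active = mean inhibition across duplicate retests at 20 µM reaching about 50%, limit read from the data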;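 note: 0% = DMSO wells and 100% = wells with excess untagged CBFb-SMMHC; inhibitors lower the FRET ratio by blocking Runt binding to CBFb-SMMHC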
Target sequence (Q01196 whole entry, looked up, the tested form may be a part): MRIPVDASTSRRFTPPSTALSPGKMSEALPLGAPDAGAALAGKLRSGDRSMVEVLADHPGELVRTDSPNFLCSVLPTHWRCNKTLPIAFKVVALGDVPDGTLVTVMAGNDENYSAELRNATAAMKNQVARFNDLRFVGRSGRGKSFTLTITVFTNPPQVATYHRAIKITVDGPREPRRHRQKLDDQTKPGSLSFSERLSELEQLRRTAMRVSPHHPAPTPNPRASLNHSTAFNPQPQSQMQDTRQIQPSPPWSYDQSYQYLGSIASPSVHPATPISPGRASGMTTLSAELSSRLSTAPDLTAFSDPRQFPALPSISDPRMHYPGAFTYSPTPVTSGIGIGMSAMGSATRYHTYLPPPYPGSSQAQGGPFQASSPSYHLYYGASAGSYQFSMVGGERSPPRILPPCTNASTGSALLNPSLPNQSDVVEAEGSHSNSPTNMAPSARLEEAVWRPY
Target sequence (Q13951 whole entry, looked up, the tested form may be a part): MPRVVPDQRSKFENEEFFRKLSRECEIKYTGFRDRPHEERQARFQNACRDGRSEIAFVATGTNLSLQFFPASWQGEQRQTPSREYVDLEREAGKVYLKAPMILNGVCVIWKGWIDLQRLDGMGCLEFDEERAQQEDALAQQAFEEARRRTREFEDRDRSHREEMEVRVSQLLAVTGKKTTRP
zVAD death inh – blocks zVAD induced death of L929 cells; hit rate 0.38% among 220,000; viability rescue, % at 10 µM; AID 1377; L929 zVAD necroptosis rescue, ATP luminescence, 24 h; with zVAD 60 µM;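 active = activation, scaled between plate controls, above about 75%, limit read from the data; inactive = activation under that limit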;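 note: 0% = zVAD with DMSO and 100% = DMSO alone without zVAD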
TNF necrop inh – inhibitors of TNF-alpha induced necroptosis in Jurkat FADD-/- cells | AID 463075 | Jurkat FADD-/- TNF necroptosis rescue, ATP luminescence, 24 h; 0 = TNF only, 100 = no-TNF cells | hit rate 0.068% among 220,000 | activation (protection from cell death), % at 10 µM;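 active = activation, meaning protection from cell death, of at least 50% relative to plate controls; inactive = activation below 50%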;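 note: necroptosis triggered by 40 ng/mL TNF-alpha added together with compound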
Hck-Nef inh – blocks Nef-activated human Hck kinase; inhibition, % at 20 µM; Recombinant Hck-YEEI plus Nef, Z-Lyte FRET kinase assay; hit rate 0.68% among 220,000;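 active = Hck-Nef kinase inhibition above about 50%, limit read from the data; inactive = inhibition below that limit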;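 note: 0% = DMSO with Hck plus Nef and 100% = Hck alone without Nef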
Runt-CBFb FRET – inhibitors of human RUNX1 Runt domain binding to CBFb; AID 1496; hit rate 0.46% among 220,000; inhibition, % at 20 µM; Q01196+Q13951; Cerulean-Runt/Venus-CBFb FRET ratio 530/480, 1 h;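 active = inhibition over about 50% at 20 µM in the single-dose screen, limit read from the data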;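 note: 0% = DMSO wells and 100% = excess unlabeled CBFb competitor control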
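Buffer or medium: Tris pH 7.5 buffer with BSA. Assay system: Cerulean-labeled Runt domain protein. Amount: each fluorescent fusion protein 100 nM. Read-out basis: loss of energy transfer signal. Incubation: 1 h compound exposure, room temperature. Probe or stimulus: Venus-CBFb binding partner, 100 nM. Detection: FRET, excitation 422 nm, emission at 530 and 480 nm.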
YIC counter – counter-screen YIC FRET for RanGTP-importin-beta inhibitors. shares compounds with RanGTP-Imp inh. Purified YIC probe, intramolecular FRET ratio YFP/CFP. IC50, µM. hit rate 40% among 1,000. AID 435026;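 active = fitted half-maximal inhibitory concentration no more than tenfold above the top dose tested; inconclusive = flat fit with 30 to 70% activity, or poor fit; inactive = half-maximal concentration beyond tenfold above the top dose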
An asterisk follows results filed as active; ? = inconclusive; . = no result given; ! = not confirmed by another sample.

SMILES	RanGTP-Imp inh	Runt-SMMHC FRET	zVAD death inh	TNF necrop inh	Hck-Nef inh	Runt-CBFb FRET	YIC counter
Oc1cccc(/C=N/Nc2cc(N3CCCC3)nc(N3CCCC3)n2)c1	21*	5	1	3	4	2	>50
COc1ccc(-c2cc(C(=O)NC3CC3)c3ccccc3n2)cc1	-3	.	.	.	.	.	.
O=c1[nH]c(SCc2ccc(F)cc2)nc2c1cnn2-c1ccc(F)cc1	2	-1	2	-1	39	0	.
CCOC(=O)c1c(NC(=O)Cc2ccccc2)sc2c1CCN(CC)C2	55*	.	.	.	.	.	>50
C=CC(=O)N=c1sc2ccccc2n1-c1ccccc1	-1	3	1	-17	26	2	.
COCCCn1c(=N)c(C(=O)NCc2ccc3c(c2)OCO3)cc2c(=O)n3ccccc3nc21	36*	172*	0	1	8	79*	25*
Cc1cccc(C)c1OCC(=O)OC/C(O)=C(\C#N)c1nc2ccccc2[nH]1	26*	1	43	6	5	3	>50
CCOCCCn1c(SCC(=O)NCc2ccc3c(c2)OCO3)nc2ccccc2c1=O	-2	-1	2	1	22	-5	.
COc1cccc(NC(=O)c2ncc(Cl)c(Cl)c2Cl)c1	0	2	4	-7	-1	-2	.
COc1cc(/C=C(\C#N)C(=O)Nc2cccc(C(=O)O)c2)ccc1OCc1ccc(F)cc1	4	.	.	.	.	.	.
Cc1nn(C(=O)c2cccs2)c(C)c1CN1C(=O)c2ccccc2C1=O	1	-1	0	1	12	-2	.
Cn1c(=O)[nH]c(=O)c2c1nc(SCCN1CCCCC1)n2Cc1ccccc1	10	-1	0	0	0	-1	.
O=c1cc(CN2CCN(S(=O)(=O)c3ccc4c(c3)OCCO4)CC2)c2ccc(O)cc2o1	46*	102*	0	-3	25	102*	6.9*
O=c1c2ccccc2[nH]c(=S)n1CCCn1ccnc1	-5	.	.	.	.	.	.
CCc1ccc(-c2csc3[n+]2CCN3C(C)=O)cc1	1	31	0	-1	0	4	.
CCN(CC)S(=O)(=O)c1ccc(/C=C/C(=O)Nc2ccc(F)cc2F)cc1	21*	0	6	-1	1	0	>50
COCCCNC(=O)CN1C(=O)c2ccccc2C1=O	-3	1	1	-1	-3	-1	.
O=C(Cc1n[nH]c(=O)c2ccccc12)NCc1ccccn1	23*	4	0	-2	0	1	>50
COC(=O)[C@@H]1[C@H]2C[C@H]3c4[nH]c5ccccc5c4CCN3C[C@@H]2CC[C@@H]1O	26*!	.	.	.	.	.	>50
CCN(Cc1ccccc1)C(=O)CN1C(=O)NC(CC)(c2ccc(F)cc2)C1=O (stereo unspecified)	23*	.	.	.	.	.	>50
Cc1ccc(C(=O)NCCNC(=O)COc2ccc(Cl)cc2)cn1	1	.	.	.	.	.	.
CCN(CC)CCCNC(=S)N(Cc1cccs1)Cc1cc2cc3c(cc2[nH]c1=O)OCCO3	22*	0	3	-2	26	-2	>50
Cc1c(O)c(CN2CCCCC2)cc2c1oc(=O)c1ccccc12	-2	-1	3	1	2	-3	.
CC(C(=O)N1CCc2ccccc21)N1CCN(c2cccc(C(F)(F)F)c2)CC1 (stereo unspecified)	-1	.	.	.	.	.	.
COc1ccccc1N1CCN(C(=O)/C=C/c2ccc(C)cc2)CC1	20*	-3	2	1	4	-4	>50
SMILES	RanGTP-Imp inh	Runt-SMMHC FRET	zVAD death inh	TNF necrop inh	Hck-Nef inh	Runt-CBFb FRET	YIC counter
CN1CCN(C(=O)c2cc3nc(-c4ccccc4)cc(C(F)(F)F)n3n2)CC1	22*	2	0	-1	0	-3	>50
CCCCC(=O)NNC(=S)NCc1ccccc1	-3	2	2	-1	1	0	.
CCOc1ccc(NC(=O)CN2C(=O)COc3ccc(Cl)cc32)cc1	18*	1	1	1	0	3	>50
Cc1csc(NC(=O)c2cc3c(s2)-c2ccccc2OC3)n1	49*	-12	2	0	28	2	.
Cc1cc(S(=O)(=O)N2CCN(c3c(C)cccc3C)CC2)ccc1F	22*	-5	0	0	-1	1	>50
N#Cc1cc(NCC2CCCO2)c([N+](=O)[O-])cc1C#N (stereo unspecified)	23*	-1	1	0	2	0	>50
Cn1ccnc1SCCNC(=O)CCc1nnc(CCc2ccccc2)o1	0	4	-1	-1	17	2	.
CCN(CC)CCNC(=O)c1cccc(NC(=O)C(=O)c2ccccc2NC(C)=O)c1	3	-1	0	2	16	2	.
COc1cc(C(=O)NCCNc2nc3cc(C)ccc3cc2C#N)cc(OC)c1OC	17*	.	.	.	.	.	30*
Cc1ccc(C)c(CSc2nc3[nH]ncc3c(=O)[nH]2)c1	2	3	4	-6	22	0	.
O=[N+]([O-])c1ccc(CNC2CCCc3ccccc32)cc1 (stereo unspecified)	25*	72*	-1	1	12	30	>50
CS(=O)(=O)N(CC(=O)NCCSCc1ccco1)c1ccc(Cl)cc1	16*	-1	2	0	19	3	>50
COCCNc1cc(C)nc2cc(-c3ccc(C)cc3)nn12	19*	25	1	-1	13	3	3.8*
COc1cc(OC)cc(C(=O)NCCNc2nc3cc(C)cc(C)c3cc2C#N)c1	18*	.	.	.	.	.	21*
CNS(=O)(=O)c1cc(OC)c(OC)cc1CC(=O)OC	21*	2	0	0	21	0	>50
CC(=O)N1CCC(N(CCN2CCOCC2)C(=O)Nc2ccc(Cl)c(Cl)c2)CC1	19*	.	-1	2	5	.	>50
O=C(CCCc1ccccc1)NC12CC3CC(CC(C3)C1)C2	-2	.	.	.	.	.	.
CCOC(=O)c1c(NC(=O)C2CCCCC2)sc2c1CCN(C(C)C)C2	40*	.	.	.	.	.	>50
CC(NC(=O)/C(C#N)=C/c1ccc(N2CCOCC2)cc1)c1ccccc1 (stereo unspecified)	31*	.	.	.	.	.	11*
Cc1ccccc1N1CC(=O)N(c2ccccc2C)CC1=O	-2	-1	0	1	-16	-2	.
C/C(=C\C(=O)c1ncc(C(F)(F)F)cc1Cl)N(C)C	1	2	0	-1	9	0	.

Compound activity deposited in PubChem BioAssay by several laboratories.
